Reference: ChEMBL document CHEMBL4304756, “Second-Generation Tryptamine Derivatives Potently Sensitize Colistin Resistant Bacteria to Colistin” (ACS Med Chem Lett, 2019)
Active and inactive are the calls of the source. The calls are words filed in the database; no cut-off is given here.

Key:
Acinetobacter baumannii [1] = assay: Antivirulence activity in Acinetobacter baumannii 4106 infected Galleria mellonella larvae model assessed as survival rate at 100 mg/kg measured at 24 hrs interval over 4 days; type: functional
Outline: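 A. baumannii 4106 was given to Galleria mellonella larvae at 6 × 10^5 CFU, the lethal inoculum found by dose escalation. Larvae were treated with colistin 50 mg/kg, adjuvant 50 mg/kg, colistin plus adjuvant (50 mg/kg each), or tigecycline 100 mg/kg as positive control. Survival was scored out to day 4.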

Klebsiella pneumoniae [2] = assay: Potentiation of colistin-induced antibacterial activity against Klebsiella pneumoniae 2210291 harbouring mcr-1 gene assessed as colistin MIC at 50 uM incubated for 16 hrs by broth microdilution method (reference value: 16 ug/ml); type: functional; settings: Klebsiella pneumoniae, 2210291, 16 h
Escherichia coli [3] = assay: Potentiation of colistin-induced antibacterial activity against Escherichia coli YD626 harbouring mcr-1 gene assessed as colistin MIC at 50 uM incubated for 16 hrs by broth microdilution method (reference value: 8 ug/ml); type: functional; settings: YD626, 16 h
Klebsiella pneumoniae [4] = assay: Potentiation of colistin-induced antibacterial activity against Klebsiella pneumoniae 2210291 assessed as colistin MIC at 50 uM incubated for 16 hrs by broth microdilution method (reference value: 1 ug/ml); type: functional; settings: Klebsiella pneumoniae, 2210291, 16 h
[5] = Hemolytic activity in sheep RBC at 200 uM incubated for 1 hr by UV spectrophotometry; type: ADME, cell-based, Ovis aries, Erythrocyte; settings: sheep red blood cells (erythrocytes), read-out: Activity
Outline: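 Red blood cells exposed to compound at 200 μM, with percent cell lysis recorded.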

Acinetobacter baumannii [6] = assay: Potentiation of colistin-induced antibacterial activity against Acinetobacter baumannii 17978 assessed as colistin MIC at 50 uM incubated for 16 hrs by broth microdilution method (reference value: 2 ug/ml); type: functional; settings: Acinetobacter baumannii, 17978, 16 h
Acinetobacter baumannii [7] = assay: Potentiation of colistin-induced antibacterial activity against Acinetobacter baumannii 17978 harbouring mcr-1 gene assessed as colistin MIC at 50 uM incubated for 16 hrs by broth microdilution method (reference value: 16 ug/ml); type: functional; settings: Acinetobacter baumannii, 17978, 16 h
Escherichia coli [8] = assay: Potentiation of colistin-induced antibacterial activity against Escherichia coli YD626 assessed as colistin MIC at 50 uM incubated for 16 hrs by broth microdilution method (reference value: 1 ug/ml); type: functional; settings: YD626, 16 h
Escherichia coli [9] = assay: Potentiation of colistin-induced antibacterial activity against Escherichia coli YD626 harbouring mcr-1 gene assessed as reduction in colistin MIC at 15 uM incubated for 16 hrs by broth microdilution method; type: functional, organism-based
Outline: (§1)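 For the dose-response, colistin MIC was measured against mcr-1 plasmid-bearing E. coli, K. pneumoniae and A. baumannii while the adjuvant concentration was lowered stepwise (30, 15 μM, down to 5 μM). The aim was to find where the MIC rose above the 2 μg/mL CLSI susceptibility breakpoint.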

Klebsiella pneumoniae [10] = assay: Potentiation of colistin-induced antibacterial activity against Klebsiella pneumoniae 2210291 harbouring mcr-1 gene assessed as reduction in colistin MIC at 15 uM incubated for 16 hrs by broth microdilution method; type: functional, organism-based; outline: as §1
[11] = Cytotoxicity against mouse 4T1 cells assessed as reduction in cell viability in presence of 1 ug/ml colistin incubated for 18 hrs by MTT assay; type: cell-based
Outline: (§2)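 4T1 mouse mammary tumor cells exposed to compound for 18 h, alone or together with colistin at 1 μg/mL. Medium then aspirated and replaced with 0.5 mg/mL MTT in culture medium for colorimetric viability read-out. CT50 taken as the concentration giving 50% cell viability.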

[12] = Cytotoxicity against mouse 4T1 cells assessed as reduction in cell viability incubated for 18 hrs by MTT assay; type: cell-based; outline: as §2
Acinetobacter baumannii [13] = assay: Potentiation of colistin-induced antibacterial activity against Acinetobacter baumannii 17978 harbouring mcr-1 gene assessed as reduction in colistin MIC at 15 uM incubated for 16 hrs by broth microdilution method; type: functional, organism-based; outline: as §1
Acinetobacter baumannii [14] = assay: Potentiation of colistin-induced antibacterial activity against Acinetobacter baumannii 3941 assessed as reduction in colistin MIC at 15 uM incubated for 16 hrs by broth microdilution method (reference value: 512 ug/ml); type: functional; settings: Acinetobacter baumannii, 3941, 16 h
Klebsiella pneumoniae [15] = assay: Potentiation of colistin-induced antibacterial activity against Klebsiella pneumoniae B9 assessed as reduction in colistin MIC at 5 uM incubated for 16 hrs by broth microdilution method (reference value: 512 ug/ml); type: functional; settings: B9, 16 h
Klebsiella pneumoniae [16] = assay: Potentiation of colistin-induced antibacterial activity against Klebsiella pneumoniae B9 assessed as reduction in colistin MIC at 10 uM incubated for 16 hrs by broth microdilution method (reference value: 512 ug/ml); type: functional; settings: B9, 16 h
Outline: (§3)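 Colistin MIC was measured against chromosomally colistin-resistant strains (K. pneumoniae B9, C3; A. baumannii 4106, among four strains) with adjuvant at fixed levels from 20 μM down to 7.5 μM. Fold reduction was reported against colistin alone, with the CLSI breakpoint taken as ≤2 μg/mL.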

Klebsiella pneumoniae [17] = assay: Potentiation of colistin-induced antibacterial activity against Klebsiella pneumoniae C3 assessed as reduction in colistin MIC at 20 uM incubated for 16 hrs by broth microdilution method (reference value: 512 ug/ml); type: functional; settings: C3, 16 h; outline: as §3
Klebsiella pneumoniae [18] = assay: Potentiation of colistin-induced antibacterial activity against Klebsiella pneumoniae C3 assessed as reduction in colistin MIC at 10 uM incubated for 16 hrs by broth microdilution method (reference value: 512 ug/ml); type: functional; settings: C3, 16 h
Klebsiella pneumoniae [19] = assay: Potentiation of colistin-induced antibacterial activity against Klebsiella pneumoniae B9 assessed as reduction in colistin MIC at 20 uM incubated for 16 hrs by broth microdilution method (reference value: 512 ug/ml); type: functional; settings: B9, 16 h
Klebsiella pneumoniae [20] = assay: Potentiation of colistin-induced antibacterial activity against Klebsiella pneumoniae C3 assessed as reduction in colistin MIC at 15 uM incubated for 16 hrs by broth microdilution method (reference value: 512 ug/ml); type: functional; settings: C3, 16 h
Acinetobacter baumannii [21] = assay: Potentiation of colistin-induced antibacterial activity against Acinetobacter baumannii 4106 assessed as reduction in colistin MIC at 20 uM incubated for 16 hrs by broth microdilution method (reference value: 1024 ug/ml); type: functional; settings: Acinetobacter baumannii, 4106, 16 h
Acinetobacter baumannii [22] = assay: Potentiation of colistin-induced antibacterial activity against Acinetobacter baumannii 3941 assessed as reduction in colistin MIC at 10 uM incubated for 16 hrs by broth microdilution method (reference value: 512 ug/ml); type: functional; settings: Acinetobacter baumannii, 3941, 16 h
Acinetobacter baumannii [23] = assay: Potentiation of colistin-induced antibacterial activity against Acinetobacter baumannii 4106 assessed as reduction in colistin MIC at 15 uM incubated for 16 hrs by broth microdilution method (reference value: 1024 ug/ml); type: functional; settings: Acinetobacter baumannii, 4106, 16 h
Acinetobacter baumannii [24] = assay: Potentiation of colistin-induced antibacterial activity against Acinetobacter baumannii 4106 assessed as reduction in colistin MIC at 10 uM incubated for 16 hrs by broth microdilution method (reference value: 1024 ug/ml); type: functional; settings: Acinetobacter baumannii, 4106, 16 h
Klebsiella pneumoniae [25] = assay: Potentiation of colistin-induced antibacterial activity against Klebsiella pneumoniae B9 assessed as reduction in colistin MIC at 15 uM incubated for 16 hrs by broth microdilution method (reference value: 512 ug/ml); type: functional; settings: B9, 16 h
Acinetobacter baumannii [26] = assay: Potentiation of colistin-induced antibacterial activity against Acinetobacter baumannii 3941 assessed as reduction in colistin MIC at 20 uM incubated for 16 hrs by broth microdilution method (reference value: 512 ug/ml); type: functional; settings: Acinetobacter baumannii, 3941, 16 h
Klebsiella pneumoniae [27] = assay: Potentiation of colistin-induced antibacterial activity against Klebsiella pneumoniae B9 assessed as reduction in colistin MIC at 7.5 uM incubated for 16 hrs by broth microdilution method (reference value: 512 ug/ml); type: functional; settings: B9, 16 h
Escherichia coli [28] = assay: Potentiation of colistin-induced antibacterial activity against Escherichia coli YD626 harbouring mcr-1 gene assessed as reduction in colistin MIC at 15 uM incubated for 16 hrs by broth microdilution method (reference value: 8 ug/ml); type: functional; settings: YD626, 16 h; outline: as §1
Klebsiella pneumoniae [29] = assay: Potentiation of colistin-induced antibacterial activity against Klebsiella pneumoniae 2210291 harbouring mcr-1 gene assessed as reduction in colistin MIC at 15 uM incubated for 16 hrs by broth microdilution method (reference value: 16 ug/ml); type: functional; settings: Klebsiella pneumoniae, 2210291, 16 h; outline: as §1
Acinetobacter baumannii [30] = assay: Potentiation of colistin-induced antibacterial activity against Acinetobacter baumannii 17978 harbouring mcr-1 gene assessed as reduction in colistin MIC at 15 uM incubated for 16 hrs by broth microdilution method (reference value: 16 ug/ml); type: functional; settings: Acinetobacter baumannii, 17978, 16 h; outline: as §1

| Compound | MIC (Klebsiella pneumoniae [2]) [µg/mL] | MIC (Escherichia coli [3]) [µg/mL] | MIC (Klebsiella pneumoniae [4]) [µg/mL] | MIC (Acinetobacter baumannii [6]) [µg/mL] | MIC (Acinetobacter baumannii [7]) [µg/mL] | MIC (Escherichia coli [8]) [µg/mL] | Activity (Escherichia coli [9]) | Activity (Klebsiella pneumoniae [10]) | CC50 at 18 h [11] [µM] | CC50 at 18 h [12] [µM] | Activity (Acinetobacter baumannii [13]) | MIC (Acinetobacter baumannii [14]) [µg/mL] | MIC (Klebsiella pneumoniae [15]) [µg/mL] | MIC (Klebsiella pneumoniae [16]) [µg/mL] | MIC (Klebsiella pneumoniae [17]) [µg/mL] | MIC (Klebsiella pneumoniae [18]) [µg/mL] | MIC (Klebsiella pneumoniae [19]) [µg/mL] | MIC (Klebsiella pneumoniae [20]) [µg/mL] | MIC (Acinetobacter baumannii [21]) [µg/mL] | MIC (Acinetobacter baumannii [22]) [µg/mL] | further results |
| --- | --- | --- | --- | --- | --- | --- | --- | --- | --- | --- | --- | --- | --- | --- | --- | --- | --- | --- | --- | --- | --- |
| CN(C)c1cc(NC(=O)CNC(C)(C)C)c(O)c2c1C[C@H]1C[C@H]3[C@H](N(C)C)C(O)=C(C(N)=O)C(=O)[C@@]3(O)C(O)=C1C2=O [TIGECYCLINE] | – | – | – | – | – | – | – | – | – | – | – | – | – | – | – | – | – | – | – | – | Activity (Acinetobacter baumannii [1]): 20% |
| CCCCc1ccc(NC(=O)NCCc2c[nH]c3ccc(Br)cc23)cc1 | 16 | 8 | 0.5 | 2 | 16 | 1 | – | – | – | – | – | – | – | – | – | – | – | – | – | – | hemolysis at 1 h, 200 µM [5]: < 2.5% |
| O=C(NCCc1c[nH]c2ccccc12)Nc1cc(C(F)(F)F)cc(C(F)(F)F)c1 | 1 | 1 | 0.25 | 0.125 | 0.5 | 0.0313 | Active | Active | 61.8 | 60.5 | Active | – | – | – | – | – | – | – | – | – | – |
| O=C(NCCc1c[nH]c2ccccc12)Nc1cc(Br)cc(Br)c1 | 1 | 2 | 0.5 | 0.5 | 1 | 0.25 | Active | Active | 64.2 | 86.2 | Active | 8 | 32 | 1 | 2 | 8 | ≤ 0.25 | 4 | 4 | 16 | MIC (Acinetobacter baumannii [23]): 4 µg/mL; MIC (Acinetobacter baumannii [24]): 8 µg/mL; MIC (Klebsiella pneumoniae [25]): 0.5 µg/mL; MIC (Acinetobacter baumannii [26]): 8 µg/mL; MIC (Klebsiella pneumoniae [27]): 4 µg/mL |
| O=C(NCCc1c[nH]c2ccc(Br)cc12)Nc1ccc(Cl)c(Cl)c1 | 0.5 | 0.5 | 0.5 | 0.5 | 1 | 0.25 | – | – | – | – | – | 4 | 8 | 1 | 1 | 4 | ≤ 0.25 | 2 | 2 | 8 | MIC (Escherichia coli [28]): 1 µg/mL; MIC (Acinetobacter baumannii [23]): 2 µg/mL; MIC (Klebsiella pneumoniae [29]): 1 µg/mL; MIC (Acinetobacter baumannii [24]): 4 µg/mL; MIC (Klebsiella pneumoniae [25]): 0.5 µg/mL; MIC (Acinetobacter baumannii [26]): 2 µg/mL; MIC (Klebsiella pneumoniae [27]): 2 µg/mL; MIC (Acinetobacter baumannii [30]): 1 µg/mL |
